ChEMBL document CHEMBL1240368, “Chloroquine modulates HIV-1-induced plasmacytoid dendritic cell alpha interferon: implication for T-cell activation” (Antimicrob Agents Chemother, 2010)
Calls of active or inactive are those of the source. No cut-off for these calls is given here.

Columns and labels:
[1] = biological target: T1, Toll-like receptor (TLR7/TLR9) (Homo sapiens) (UniProt Q9NR96+Q9NYK1); experiment: Inhibition of TLR7/TLR9-mediated upregulation of indoleamine 2,3-dioxygenase expression in aldrithiol-2-treated HIV1 MN-stimulated human PBMC at 100 uM after 20 hrs by flow cytometry
In short: (§1)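 PBMC preincubated 1 h ± 100 μM chloroquine, stimulated 20 h with AT-2 HIV-1 Ada or MN (500 ng/ml p24); pDC gated Lin1− CD123+ HLA-DR+; surface CD86 (% cells), CD83 (% cells), or intracellular IRAK-4, IRF-7, IDO after Cytofix/Cytoperm with rabbit antibody plus PE anti-rabbit (MFI) by flow cytometry; microvesicle controls.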

[2] = biological target: T1, Toll-like receptor (TLR7/TLR9) (Homo sapiens); experiment: Inhibition of TLR7/TLR9-mediated indoleamine 2,3-dioxygenase activation in aldrithiol-2-treated HIV1 Ada-stimulated human PBMC assessed as decrease in kynurenine to tryptophan level at 100 uM after 20 hrs by fluorometric assay; type: protein assay
In short: (§2)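 PBMC (1 × 10^6/well) ± 100 μM chloroquine (1 h preincubation), stimulated 20 h with AT-2 HIV-1, 3M-011 or CpG A. Kynurenine in supernatant: 30% TCA, 50°C, 30 min, then Ehrlich's reagent, absorbance 490 nm. Tryptophan: 20% TCA, then TCA/formaldehyde/FeCl3 at 90°C for 2 h, fluorescence ex 360/em 460 nm. Duplicates, standard curves; reported as kynurenine/tryptophan ratio.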

[3] = biological target: T2, TLR7 and TLR8 (Homo sapiens) (UniProt Q9NYK1+Q9NR97); experiment: Inhibition of TLR7/TLR8-mediated upregulation of PDL1 expression in 3M-011-stimulated human PBMC at 100 uM after 20 hrs by flow cytometry
In short: (§3)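 Human PBMC (1 × 10^6 cells/well) preincubated 1 h with 100 μM chloroquine or medium, then cultured 20 h at 37°C with AT-2 HIV-1 (500 ng/ml p24), 3M-011 (3.0 μM) or CpG A (4 μg/ml); PDL-1 on pDC read as MFI by flow cytometry.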

[4] = biological target: T1, Toll-like receptor (TLR7/TLR9) (Homo sapiens); experiment: Inhibition of TLR7/TLR9-mediated upregulation of PDL1 expression in aldrithiol-2-treated HIV1 MN-stimulated human PBMC at 100 uM after 20 hrs by flow cytometry; in short: as §3
[5] = biological target: T3, Toll-like receptor 7 (Homo sapiens) (UniProt Q9NYK1); experiment: Inhibition of TLR7-mediated upregulation of IRAK4 expression in aldrithiol-2-treated HIV1 MN-stimulated human PBMC at 100 uM after 20 hrs by flow cytometry; in short: as §1
T3 sequence (whole entry): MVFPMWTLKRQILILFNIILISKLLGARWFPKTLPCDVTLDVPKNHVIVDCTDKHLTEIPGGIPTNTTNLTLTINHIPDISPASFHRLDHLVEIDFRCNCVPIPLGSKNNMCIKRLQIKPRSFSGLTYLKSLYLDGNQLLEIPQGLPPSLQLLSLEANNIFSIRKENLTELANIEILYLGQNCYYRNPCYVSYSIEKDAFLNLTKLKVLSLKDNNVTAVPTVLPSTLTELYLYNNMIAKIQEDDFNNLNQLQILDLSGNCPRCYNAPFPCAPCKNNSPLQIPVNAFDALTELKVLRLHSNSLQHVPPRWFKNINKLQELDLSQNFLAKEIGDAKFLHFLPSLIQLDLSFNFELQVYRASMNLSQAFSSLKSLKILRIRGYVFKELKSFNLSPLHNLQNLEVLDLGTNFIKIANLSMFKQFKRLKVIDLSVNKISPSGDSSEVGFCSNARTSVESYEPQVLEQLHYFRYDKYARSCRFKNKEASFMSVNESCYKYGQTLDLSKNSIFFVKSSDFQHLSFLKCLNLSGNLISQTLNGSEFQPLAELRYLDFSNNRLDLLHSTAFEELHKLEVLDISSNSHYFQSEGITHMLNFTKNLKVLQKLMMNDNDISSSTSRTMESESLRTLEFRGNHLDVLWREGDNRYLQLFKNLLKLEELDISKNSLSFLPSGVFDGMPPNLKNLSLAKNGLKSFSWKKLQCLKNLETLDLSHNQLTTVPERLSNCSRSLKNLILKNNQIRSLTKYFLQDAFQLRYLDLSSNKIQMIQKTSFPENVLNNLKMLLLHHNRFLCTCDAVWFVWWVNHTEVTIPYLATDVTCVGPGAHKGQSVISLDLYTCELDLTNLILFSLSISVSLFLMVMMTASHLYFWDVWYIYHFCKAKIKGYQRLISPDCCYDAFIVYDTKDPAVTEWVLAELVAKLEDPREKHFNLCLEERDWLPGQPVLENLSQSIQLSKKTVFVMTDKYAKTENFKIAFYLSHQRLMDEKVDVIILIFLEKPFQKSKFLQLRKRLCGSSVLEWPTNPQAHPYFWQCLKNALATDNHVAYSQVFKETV

[6] = biological target: T3, Toll-like receptor 7 (Homo sapiens); experiment: Inhibition of TLR7-mediated IFN-alpha production in aldrithiol-2-treated HIV1 MN-stimulated human PBMC at 100 uM after 20 hrs by ELISA
[7] = biological target: T3, Toll-like receptor 7 (Homo sapiens); experiment: Inhibition of TLR7-mediated IFN-alpha production in aldrithiol-2-treated HIV1 Ada-stimulated human PBMC at 100 uM after 20 hrs by ELISA
[8] = biological target: T1, Toll-like receptor (TLR7/TLR9) (Homo sapiens); experiment: Inhibition of TLR7/TLR9-mediated upregulation of PDL1 expression in aldrithiol-2-treated HIV1 Ada-stimulated human PBMC at 100 uM after 20 hrs by flow cytometry; in short: as §3
[9] = biological target: T3, Toll-like receptor 7 (Homo sapiens); experiment: Inhibition of TLR7-mediated IFN-alpha production in aldrithiol-2-treated HIV1 Ada-stimulated human PBMC after 20 hrs by ELISA
[10] = biological target: T4, Toll-like receptor 9 (Homo sapiens) (UniProt Q9NR96); experiment: Inhibition of TLR9-mediated indoleamine 2,3-dioxygenase activation in CpGA-stimulated human PBMC assessed as decrease in kynurenine to tryptophan level at 100 uM after 20 hrs by ELISA
T4 sequence (whole entry): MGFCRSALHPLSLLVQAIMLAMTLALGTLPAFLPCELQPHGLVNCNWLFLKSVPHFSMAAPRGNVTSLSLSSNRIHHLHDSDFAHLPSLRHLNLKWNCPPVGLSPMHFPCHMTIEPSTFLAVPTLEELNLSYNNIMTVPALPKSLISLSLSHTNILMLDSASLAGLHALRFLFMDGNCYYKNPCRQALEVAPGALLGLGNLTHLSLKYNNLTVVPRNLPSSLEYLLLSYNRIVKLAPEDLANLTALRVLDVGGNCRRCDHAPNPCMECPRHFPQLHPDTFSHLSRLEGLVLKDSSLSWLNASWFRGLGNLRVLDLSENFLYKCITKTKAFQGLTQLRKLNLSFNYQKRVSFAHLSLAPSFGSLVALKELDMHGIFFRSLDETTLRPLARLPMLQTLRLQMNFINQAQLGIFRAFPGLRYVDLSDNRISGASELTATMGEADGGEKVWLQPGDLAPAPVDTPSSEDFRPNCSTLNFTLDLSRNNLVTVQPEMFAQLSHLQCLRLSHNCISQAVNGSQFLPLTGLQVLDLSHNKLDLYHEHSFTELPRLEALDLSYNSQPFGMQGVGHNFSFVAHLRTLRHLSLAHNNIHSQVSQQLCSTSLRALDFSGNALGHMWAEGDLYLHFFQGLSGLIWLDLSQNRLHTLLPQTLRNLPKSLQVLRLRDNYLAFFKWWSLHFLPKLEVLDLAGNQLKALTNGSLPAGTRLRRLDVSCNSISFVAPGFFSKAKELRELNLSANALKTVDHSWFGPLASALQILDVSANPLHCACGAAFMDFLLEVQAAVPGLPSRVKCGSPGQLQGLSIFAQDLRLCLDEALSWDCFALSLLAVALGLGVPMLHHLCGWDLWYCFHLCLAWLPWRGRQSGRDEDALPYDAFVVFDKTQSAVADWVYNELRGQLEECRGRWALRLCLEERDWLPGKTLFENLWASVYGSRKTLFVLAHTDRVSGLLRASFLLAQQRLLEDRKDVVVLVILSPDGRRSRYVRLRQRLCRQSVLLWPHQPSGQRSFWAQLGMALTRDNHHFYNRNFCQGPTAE

[11] = biological target: T2, TLR7 and TLR8 (Homo sapiens); experiment: Inhibition of TLR7/TLR8-mediated indoleamine 2,3-dioxygenase activation in 3M-011-stimulated human PBMC assessed as decrease in kynurenine to tryptophan level at 100 uM after 20 hrs by ELISA; type: protein assay
[12] = biological target: T3, Toll-like receptor 7 (Homo sapiens); experiment: Inhibition of TLR7-mediated upregulation of IRAK4 expression in aldrithiol-2-treated HIV1 Ada-stimulated human PBMC at 100 uM after 20 hrs by flow cytometry; in short: as §1
[13] = biological target: T1, Toll-like receptor (TLR7/TLR9) (Homo sapiens); experiment: Inhibition of TLR7/TLR9-mediated indoleamine 2,3-dioxygenase activation in aldrithiol-2-treated HIV1 MN-stimulated human PBMC assessed as decrease in kynurenine to tryptophan level at 100 uM after 20 hrs by fluorometric assay; type: protein assay; in short: as §2
[14] = biological target: T1, Toll-like receptor (TLR7/TLR9) (Homo sapiens); experiment: Inhibition of TLR7/TLR9-mediated maturation of aldrithiol-2-treated HIV1 Ada-stimulated human PBMC assessed as CD83 expressing cells at 100 uM after 20 hrs by flow cytometry; type: cell-based; set-up: scale not given: the % may be the effect or the level left; in short: as §1
[15] = biological target: T1, Toll-like receptor (TLR7/TLR9) (Homo sapiens); experiment: Inhibition of TLR7/TLR9-mediated activation of aldrithiol-2-treated HIV1 Ada-stimulated human PBMC assessed as CD86 expressing cells at 100 uM after 20 hrs by flow cytometry; type: cell-based; set-up: scale not given: the % may be the effect or the level left; in short: as §1
[16] = biological target: T4, Toll-like receptor 9 (Homo sapiens); experiment: Inhibition of TLR9-mediated upregulation of PDL1 expression in CpGA-stimulated human PBMC at 100 uM after 20 hrs by flow cytometry; in short: as §3
[17] = biological target: T3, Toll-like receptor 7 (Homo sapiens); experiment: Inhibition of TLR7-mediated upregulation of IRF7 expression in aldrithiol-2-treated HIV1 MN-stimulated human PBMC at 100 uM after 20 hrs by flow cytometry; in short: as §1
[18] = biological target: T4, Toll-like receptor 9 (Homo sapiens); experiment: Inhibition of TLR9-mediated IFN-alpha production in CpGA-stimulated human PBMC at 100 uM after 20 hrs by ELISA
[19] = biological target: T1, Toll-like receptor (TLR7/TLR9) (Homo sapiens); experiment: Inhibition of TLR7/TLR9-mediated activation of aldrithiol-2-treated HIV1 MN-stimulated human PBMC assessed as CD86 expressing cells at 100 uM after 20 hrs by flow cytometry; type: cell-based; set-up: scale not given: the % may be the effect or the level left; in short: as §1
[20] = biological target: T3, Toll-like receptor 7 (Homo sapiens); experiment: Inhibition of TLR7-mediated IFN-alpha production in aldrithiol-2-treated HIV1 MN-stimulated human PBMC after 20 hrs by ELISA
[21] = biological target: T1, Toll-like receptor (TLR7/TLR9) (Homo sapiens); experiment: Inhibition of TLR7/TLR9-mediated activation of exogenous rIFNalpha2A-stimulated human CD8-positive T cells assessed as […] at 5 uM after 20 hrs by flow cytometry; type: cell-based; conditions: T-cell
In short: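 Bead-enriched CD8+ T cells (indirect negative isolation) preincubated 1 h with 5 μM chloroquine, then given 1,000 U/ml rIFN-α2a for 20 h; CD38 MFI on CD3+ CD8+ cells by flow cytometry; anti-IFN-αR 64G12 (10 μg/ml, 30 min pretreatment) used as comparator; n = 3 experiments.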

[22] = biological target: T1, Toll-like receptor (TLR7/TLR9) (Homo sapiens); experiment: Inhibition of TLR7/TLR9-mediated upregulation of indoleamine 2,3-dioxygenase expression in aldrithiol-2-treated HIV1 Ada-stimulated human PBMC at 100 uM after 20 hrs by flow cytometry; in short: as §1
[23] = biological target: T2, TLR7 and TLR8 (Homo sapiens); experiment: Inhibition of TLR7/TLR8-mediated IFN-alpha production in 3M-011-stimulated human PBMC at 100 uM after 20 hrs by ELISA
[24] = biological target: T1, Toll-like receptor (TLR7/TLR9) (Homo sapiens); experiment: Inhibition of TLR7/TLR9-mediated maturation of aldrithiol-2-treated HIV1 MN-stimulated human PBMC assessed as CD83 expressing cells at 100 uM after 20 hrs by flow cytometry; type: cell-based; set-up: scale not given: the % may be the effect or the level left; in short: as §1
[25] = biological target: T3, Toll-like receptor 7 (Homo sapiens); experiment: Inhibition of TLR7-mediated upregulation of IRF7 expression in aldrithiol-2-treated HIV1 Ada-stimulated human PBMC at 100 uM after 20 hrs by flow cytometry; in short: as §1
[26] = biological target: T1, Toll-like receptor (TLR7/TLR9) (Homo sapiens); experiment: Inhibition of TLR7/TLR9-mediated activation of aldrithiol-2-treated HIV1 Ada-stimulated human PBMC assessed as CD38-MFI level in activated CD8-positive cells at 5 uM after 20 hrs by flow cytometry; type: cell-based
In short: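 PBMC preincubated 1 h with 5 μM chloroquine, then stimulated with AT-2 HIV-1 Ada for 20 h; CD38 surface expression on gated CD3+ CD8+ T cells by flow cytometry, expressed as CD38 MFI.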

T2 sequence (Q9NR97 whole entry, looked up, one chain of several): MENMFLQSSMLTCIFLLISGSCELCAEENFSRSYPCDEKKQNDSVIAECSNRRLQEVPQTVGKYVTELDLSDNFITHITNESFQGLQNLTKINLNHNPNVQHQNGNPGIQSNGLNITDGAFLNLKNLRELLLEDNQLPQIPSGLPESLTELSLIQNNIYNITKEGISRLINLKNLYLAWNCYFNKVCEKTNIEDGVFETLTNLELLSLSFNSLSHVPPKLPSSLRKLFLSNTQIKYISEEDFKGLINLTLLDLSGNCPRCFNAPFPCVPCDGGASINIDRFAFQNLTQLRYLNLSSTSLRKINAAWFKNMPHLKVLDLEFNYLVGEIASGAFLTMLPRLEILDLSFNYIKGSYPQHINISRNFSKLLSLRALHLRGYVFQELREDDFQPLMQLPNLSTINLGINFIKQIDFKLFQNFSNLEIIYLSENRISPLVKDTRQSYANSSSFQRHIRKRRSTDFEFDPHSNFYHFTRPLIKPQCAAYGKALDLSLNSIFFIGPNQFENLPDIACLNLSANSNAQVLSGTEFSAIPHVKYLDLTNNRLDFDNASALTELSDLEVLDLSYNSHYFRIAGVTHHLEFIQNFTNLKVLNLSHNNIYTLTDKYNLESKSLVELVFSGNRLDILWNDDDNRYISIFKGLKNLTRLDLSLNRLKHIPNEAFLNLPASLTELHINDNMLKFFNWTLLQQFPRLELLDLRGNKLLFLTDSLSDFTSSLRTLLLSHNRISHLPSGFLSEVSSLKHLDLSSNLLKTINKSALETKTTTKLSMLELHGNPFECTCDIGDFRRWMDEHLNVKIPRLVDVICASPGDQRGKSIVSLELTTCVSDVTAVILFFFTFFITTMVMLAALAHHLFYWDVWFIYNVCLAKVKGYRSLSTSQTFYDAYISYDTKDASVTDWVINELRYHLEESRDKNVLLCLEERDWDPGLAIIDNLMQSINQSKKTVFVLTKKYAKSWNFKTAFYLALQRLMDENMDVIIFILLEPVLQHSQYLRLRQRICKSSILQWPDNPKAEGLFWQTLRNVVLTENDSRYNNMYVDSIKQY

inhibition [1]: Active
inhibition [2]: Active
inhibition [3]: Active
inhibition [4]: Active
inhibition [5]: Active
inhibition [6]: Active
inhibition [7]: Active
inhibition [8]: Active
inhibition [9]: Dose-dependent effect
inhibition [10]: Active
inhibition [11]: Active
inhibition [12]: Active
inhibition [13]: Active
Activity [14]: 12.6%
Activity [15]: 11.1%
inhibition [16]: Active
inhibition [17]: Active
inhibition [18]: Active
Activity [19]: 8.2%
inhibition [20]: Dose-dependent effect
inhibition [21]: inactive
inhibition [22]: Active
inhibition [23]: Active
Activity [24]: 14.3%
inhibition [25]: Active
inhibition [26]: 23.4%
SMILES: CCN(CC)CCCC(C)Nc1ccnc2cc(Cl)ccc12 (stereo unspecified)
